Assay results taken from ChEMBL document CHEMBL1125331, “6-Hydroxy-3-n-propyl-2,3,4,5-tetrahydro-1H-3-benzazepine and analogs: new centrally acting 5-HT1A receptor agonists” (J Med Chem, 1992).

Key:
[1] = target: T1, 5-hydroxytryptamine receptor 1A (Rattus norvegicus, UniProt P19327); assay: Inhibitory activity against 5-hydroxytryptamine 1A receptor in rats, using [3H]8-OH-DPAT as radioligand
T1 sequence (P19327 whole entry): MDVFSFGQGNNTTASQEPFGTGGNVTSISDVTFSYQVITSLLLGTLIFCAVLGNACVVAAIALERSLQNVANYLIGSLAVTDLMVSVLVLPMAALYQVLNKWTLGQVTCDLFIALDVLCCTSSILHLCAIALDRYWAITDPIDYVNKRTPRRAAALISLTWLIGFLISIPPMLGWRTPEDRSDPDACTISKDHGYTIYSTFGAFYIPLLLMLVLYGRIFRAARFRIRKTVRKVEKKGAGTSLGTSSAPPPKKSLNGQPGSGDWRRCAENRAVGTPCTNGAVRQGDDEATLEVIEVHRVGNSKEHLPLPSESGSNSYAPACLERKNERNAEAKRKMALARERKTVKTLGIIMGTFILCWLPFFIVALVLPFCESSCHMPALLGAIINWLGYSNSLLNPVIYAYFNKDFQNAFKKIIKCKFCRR
Method in brief: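 Rat whole-brain membranes (minus brainstem and cerebellum) in 50 mM Tris pH 8.0 with 120 mM NaCl, 4 mM CaCl2, 4 mM MgCl2 and 10 μM pargyline. Rapid filtration, then scintillation counting. Nonspecific binding defined with 10 μM 5-HT. IC50 by semi-log plot and linear regression.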

[2] = target: D(2) dopamine receptor (Rattus norvegicus, UniProt P61169); assay: Inhibitory activity against Dopamine receptor D2 in rats using [3H]spiperone as radioligand
Method in brief: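 Rat striatal membranes in 50 mM potassium phosphate buffer pH 7.4 were incubated with 0.5 nM [3H]spiperone for 10 min at 37 °C. Specific binding was defined with 10 μM 6,7-ADTN.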

[3] = system: Rattus norvegicus; assay: Effect evaluated in vivo on 5-HTP accumulation in limbic system at a dose 3.1 umol/kg (p.o.); type: functional
Method in brief: (§1)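 Oral dosing in male Sprague-Dawley rats (200–300 g) pretreated with reserpine 5 mg/kg sc 18 h before. After decarboxylase inhibition with NSD 1015, brain 5-HTP or dopa accumulation (HPLC-electrochemical detection) indexed 5-HT synthesis, DA synthesis (limbic) or NE synthesis (hemispheres, mainly cortex).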

[4] = system: Rattus norvegicus; assay: Effect evaluated in vivo on 5-HTP accumulation in limbic system at a dose 3.1 umol/kg (s.c.); type: functional
Method in brief: (§2)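 Male Sprague-Dawley rats (200–300 g) were pretreated with reserpine 5 mg/kg sc 18 h before. Test compound was given sc at 5 mL/kg in neutral solution. 5-HT synthesis rate was indexed by […] 5-HTP accumulation after decarboxylase inhibition with NSD 1015, measured by HPLC-electrochemical detection. Dose-response used 4–6 dose levels, n = 4.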

[5] = system: Rattus norvegicus; assay: Effect evaluated in vivo on 5-HTP accumulation in limbic system at a dose 50 umol/kg (p.o.); type: functional; method in brief: as §1
[6] = system: Rattus norvegicus; assay: Effect evaluated in vivo on 5-HTP accumulation in rats limbic system at a dose 50 umol/kg (s.c.); type: functional; method in brief: as §2
[7] = system: Rattus norvegicus; assay: Effect evaluated in vivo on 5-HTP accumulation in NE-rich hemispheres at a 0.78 dose uM/kg(sc); type: functional
Method in brief: (§3)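 Male Sprague-Dawley rats (200–300 g) were pretreated with reserpine 5 mg/kg sc 18 h beforehand. Test drug was given at neutral pH, 5 mL/kg. Aromatic amino acid decarboxylase was blocked with NSD 1015. 5-HTP in the dissected brain region was assayed by HPLC with electrochemical detection.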

[8] = system: Rattus norvegicus; assay: Effect evaluated in vivo on 5-HTP accumulation in NE-rich hemispheres at a 0.80 dose uM/kg(po); type: functional; method in brief: as §3
[9] = system: Rattus norvegicus; assay: Effect evaluated in vivo on 5-HTP accumulation in corpus striatum at a dose 12.5 umol/kg (p.o.); type: functional; method in brief: as §3
[10] = system: Rattus norvegicus; assay: Effect evaluated in vivo on 5-HTP accumulation in corpus striatum at a dose 12.5 umol/kg (s.c.); type: functional; method in brief: as §3
[11] = system: Rattus norvegicus; assay: Effect evaluated in vivo on 5-HTP accumulation in corpus striatum at a dose 3.1 umol/kg (p.o.); type: functional; method in brief: as §3
[12] = system: Rattus norvegicus; assay: Effect evaluated in vivo on 5-HTP accumulation in corpus striatum at a dose 3.1 umol/kg (s.c.); type: functional; method in brief: as §3
[13] = system: Rattus norvegicus; assay: Effect evaluated in vivo on 5-HTP accumulation in corpus striatum at a dose 50 umol/kg (p.o.); type: functional; method in brief: as §3
[14] = system: Rattus norvegicus; assay: Effect evaluated in vivo on 5-HTP accumulation in corpus striatum after perioral administration; type: functional; method in brief: as §3
[15] = system: Rattus norvegicus; assay: Effect evaluated in vivo on 5-HTP accumulation in limbic system after perioral administration; type: functional; method in brief: as §3
[16] = system: Rattus norvegicus; assay: Effect evaluated in vivo on 5-HTP accumulation in limbic system after subcutaneous administration; type: functional; conditions: sc; method in brief: as §3
[17] = system: Rattus norvegicus; assay: Effect evaluated in vivo on 5-HTP accumulation synthesis in NE-rich hemispheres after perioral administration; type: functional; method in brief: as §1
[18] = system: Rattus norvegicus; assay: Effect evaluated in vivo on NE synthesis in NE-rich hemispheres after subcutaneous administration; type: functional; conditions: sc
Method in brief: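 Rats pretreated with reserpine 5 mg/kg sc 18 h before received test compound sc at 5 mL/kg in neutral solution. After decarboxylase inhibition with NSD 1015, dopa accumulation in hemispheres (mainly cortex) was measured by HPLC-electrochemical detection as an index of NE synthesis. Dose-response used 4–6 dose levels, n = 4.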

[19] = system: Rattus norvegicus; assay: Effect evaluated in vivo on 5-HTP accumulation in limbic system at a dose 0.78 umol/kg (s.c.); type: functional; method in brief: as §3
[20] = system: Rattus norvegicus; assay: Effect evaluated in vivo on 5-HTP accumulation in limbic system at a dose 0.80 umol/kg (p.o.); type: functional; method in brief: as §1
[21] = system: Rattus norvegicus; assay: Effect evaluated in vivo on 5-HTP accumulation in limbic system at a dose 12.5 umol/kg (p.o.); type: functional; method in brief: as §1
[22] = system: Rattus norvegicus; assay: Effect evaluated in vivo on 5-HTP accumulation in limbic system at a dose 12.5 umol/kg (s.c.); type: functional; method in brief: as §2
[23] = system: Rattus norvegicus; assay: Effect evaluated in vivo on 5-HTP accumulation in NE-rich hemispheres at a 12.5 dose uM/kg(po); type: functional; method in brief: as §3
[24] = system: Rattus norvegicus; assay: Effect evaluated in vivo on 5-HTP accumulation in NE-rich hemispheres at a 12.5 dose uM/kg(sc); type: functional; method in brief: as §3
[25] = system: Rattus norvegicus; assay: Effect evaluated in vivo on 5-HTP accumulation in NE-rich hemispheres at a 3.1 dose uM/kg(po); type: functional; method in brief: as §3
[26] = system: Rattus norvegicus; assay: Effect evaluated in vivo on 5-HTP accumulation in NE-rich hemispheres at a 3.1 dose uM/kg(sc); type: functional; method in brief: as §3
[27] = system: Rattus norvegicus; assay: Effect evaluated in vivo on 5-HTP accumulation in NE-rich hemispheres at a 50 dose uM/kg(po); type: functional; method in brief: as §3
[28] = system: Rattus norvegicus; assay: Effect evaluated in vivo on 5-HTP accumulation in NE-rich hemispheres at a 50 dose uM/kg(sc); type: functional; method in brief: as §3
[29] = system: Rattus norvegicus; assay: Effect evaluated in vivo on 5-HTP accumulation in corpus striatum after subcutaneous administration; type: functional; conditions: sc; method in brief: as §3
[30] = system: Rattus norvegicus; assay: Effect evaluated in vivo on 5-HTP accumulation in corpus striatum at a dose 0.78 umol/kg (s.c.); type: functional; method in brief: as §3
[31] = system: Rattus norvegicus; assay: Effect evaluated in vivo on 5-HTP accumulation in corpus striatum at a dose 0.80 umol/kg (p.o.); type: functional; method in brief: as §3
[32] = system: Rattus norvegicus; assay: The compound was tested in vivo for locomotor activity in rats at 50 umol/kg after perioral administration; type: functional
Method in brief: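 Reserpine-pretreated rats (5 mg/kg sc, 18 h before) received test compound orally. Photocell motility counts were accumulated over 30 min, and gross behaviour, including 5-HT syndrome, was observed.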

[33] = system: Rattus norvegicus; assay: The compound was tested in vivo for locomotor activity in rats at 50 umol/kg after subcutaneous administration; type: functional
Method in brief: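 Male Sprague-Dawley rats received reserpine 5 mg/kg sc in the neck 18 h before testing. Test compound was given sc in the neck (n = 4). Rats were placed singly in photocell motility meters immediately after dosing, and counts were accumulated over 30 min (tests 9 a.m.–1 p.m.). Gross behaviour, including 5-HT syndrome, was observed throughout.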

[34] = system: Rattus norvegicus; assay: Effect evaluated in vivo on 5-HTP accumulation in limbic system at a dose 50 umol/kg (s.c.); type: functional; method in brief: as §2
[35] = system: Rattus norvegicus; assay: Effect evaluated in vivo on 5-HTP accumulation in NE-rich hemispheres at a 0.20 dose uM/kg(sc); type: functional; method in brief: as §3
[36] = system: Rattus norvegicus; assay: Effect evaluated in vivo on 5-HTP accumulation in NE-rich hemispheres at a 0.80 dose uM/kg(sc); type: functional; method in brief: as §3
[37] = system: Rattus norvegicus; assay: Effect evaluated in vivo on 5-HTP accumulation in corpus striatum at a dose 50 umol/kg (s.c.); type: functional; method in brief: as §3
[38] = system: Rattus norvegicus; assay: Effect evaluated in vivo on 5-HTP accumulation in limbic system at a dose 0.20 umol/kg (s.c.); type: functional; method in brief: as §3
[39] = system: Rattus norvegicus; assay: Effect evaluated in vivo on 5-HTP accumulation in limbic system at a dose 0.80 umol/kg (s.c.); type: functional; method in brief: as §2
[40] = system: Rattus norvegicus; assay: Effect evaluated in vivo on 5-HTP accumulation in NE-rich hemispheres after perioral administration; type: functional; method in brief: as §3
[41] = system: Rattus norvegicus; assay: Effect evaluated in vivo on 5-HTP accumulation in NE-rich hemispheres after subcutaneous administration; type: functional; conditions: sc; method in brief: as §3
[42] = system: Rattus norvegicus; assay: Effect evaluated in vivo on 5-HTP accumulation in corpus striatum at a dose 0.20 umol/kg (s.c.); type: functional; method in brief: as §3
[43] = system: Rattus norvegicus; assay: Effect evaluated in vivo on 5-HTP accumulation in corpus striatum at a dose 0.80 umol/kg (s.c.); type: functional; method in brief: as §3

Sequence of D(2) dopamine receptor (P61169 whole entry): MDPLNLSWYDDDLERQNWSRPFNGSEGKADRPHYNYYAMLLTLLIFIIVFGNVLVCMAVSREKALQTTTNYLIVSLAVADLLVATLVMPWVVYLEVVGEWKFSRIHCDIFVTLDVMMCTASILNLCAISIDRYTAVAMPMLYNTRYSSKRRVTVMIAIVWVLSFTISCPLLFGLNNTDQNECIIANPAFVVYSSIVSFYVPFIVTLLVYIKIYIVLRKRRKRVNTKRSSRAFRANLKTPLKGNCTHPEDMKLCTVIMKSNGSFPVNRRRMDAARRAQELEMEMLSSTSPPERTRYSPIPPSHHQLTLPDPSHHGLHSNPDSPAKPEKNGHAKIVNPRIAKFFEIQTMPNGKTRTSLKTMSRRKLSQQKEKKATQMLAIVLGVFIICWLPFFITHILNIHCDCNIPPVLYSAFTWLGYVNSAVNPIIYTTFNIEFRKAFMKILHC

Row | Compound | IC50 [1] [nM] | IC50 [2] [nM] | Control [3] [%] | Control [4] [%] | Control [5] [%] | Control [9] [%] | Control [11] [%] | Control [12] [%] | Control [13] [%] | ED50 [14] [µmol/kg] | ED50 [15] [µmol/kg] | ED50 [16] [µmol/kg] | Control [20] [%] | Control [21] [%] | Control [26] [%] | Control [28] [%] | ED50 [29] [µmol/kg] | Control [31] [%] | Locomotor activity [32] | Locomotor activity [33] | also measured
1 | COc1cccc2c1CCN(CC1CC1)CC2 | 120 | 7600 | 70 | 67 | 48 | 77 | 59 | 68 | 48 | 7 | 5.5 | 1.7 | 101 | 83 | 77 | 43 | 2.5 | 102 | 31 | 107 | Control [6]: 42%; Control [7]: 95%; Control [8]: 102%; Control [10]: 60%; ED50 [17]: 6.5 µmol/kg; ED50 [18]: 4 µmol/kg; Control [19]: 84%; Control [22]: 56%; Control [23]: 89%; Control [24]: 85%; Control [25]: 75%; Control [27]: 50%; Control [30]: 88%
2 | CCCN1CCc2c(Br)ccc(OC)c2CC1 | 28 | 680 | 90 | 69 | 48 | 77 | 96 | 71 | 50 | 14 | 13 | 2.7 | 88 | 76 | 83 | 43 | 3.2 | 112 | 21 | 108 | Control [34]: 48%; Control [35]: 102%; Control [36]: 111%; Control [37]: 50%; Control [38]: 108%; Control [39]: 118%; ED50 [40]: 21 µmol/kg; ED50 [41]: 5 µmol/kg; Control [42]: 117%; Control [43]: 130%
